Apaf1 inhib – inhibitors of human Apaf-1 apoptosome; O14727; reconstituted apoptosome caspase-3 activity, DEVD-Rh110 fluorescence; inhibition, % at 20 µM; actives 0.71% (n = 330,000); AID 489030; active = inhibition of at least 40% at 20 µM;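 note: plate controls were DMSO wells for no effect and DEVD-CHO caspase inhibitor wells for full effect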
Target sequence (O14727 whole entry, looked up): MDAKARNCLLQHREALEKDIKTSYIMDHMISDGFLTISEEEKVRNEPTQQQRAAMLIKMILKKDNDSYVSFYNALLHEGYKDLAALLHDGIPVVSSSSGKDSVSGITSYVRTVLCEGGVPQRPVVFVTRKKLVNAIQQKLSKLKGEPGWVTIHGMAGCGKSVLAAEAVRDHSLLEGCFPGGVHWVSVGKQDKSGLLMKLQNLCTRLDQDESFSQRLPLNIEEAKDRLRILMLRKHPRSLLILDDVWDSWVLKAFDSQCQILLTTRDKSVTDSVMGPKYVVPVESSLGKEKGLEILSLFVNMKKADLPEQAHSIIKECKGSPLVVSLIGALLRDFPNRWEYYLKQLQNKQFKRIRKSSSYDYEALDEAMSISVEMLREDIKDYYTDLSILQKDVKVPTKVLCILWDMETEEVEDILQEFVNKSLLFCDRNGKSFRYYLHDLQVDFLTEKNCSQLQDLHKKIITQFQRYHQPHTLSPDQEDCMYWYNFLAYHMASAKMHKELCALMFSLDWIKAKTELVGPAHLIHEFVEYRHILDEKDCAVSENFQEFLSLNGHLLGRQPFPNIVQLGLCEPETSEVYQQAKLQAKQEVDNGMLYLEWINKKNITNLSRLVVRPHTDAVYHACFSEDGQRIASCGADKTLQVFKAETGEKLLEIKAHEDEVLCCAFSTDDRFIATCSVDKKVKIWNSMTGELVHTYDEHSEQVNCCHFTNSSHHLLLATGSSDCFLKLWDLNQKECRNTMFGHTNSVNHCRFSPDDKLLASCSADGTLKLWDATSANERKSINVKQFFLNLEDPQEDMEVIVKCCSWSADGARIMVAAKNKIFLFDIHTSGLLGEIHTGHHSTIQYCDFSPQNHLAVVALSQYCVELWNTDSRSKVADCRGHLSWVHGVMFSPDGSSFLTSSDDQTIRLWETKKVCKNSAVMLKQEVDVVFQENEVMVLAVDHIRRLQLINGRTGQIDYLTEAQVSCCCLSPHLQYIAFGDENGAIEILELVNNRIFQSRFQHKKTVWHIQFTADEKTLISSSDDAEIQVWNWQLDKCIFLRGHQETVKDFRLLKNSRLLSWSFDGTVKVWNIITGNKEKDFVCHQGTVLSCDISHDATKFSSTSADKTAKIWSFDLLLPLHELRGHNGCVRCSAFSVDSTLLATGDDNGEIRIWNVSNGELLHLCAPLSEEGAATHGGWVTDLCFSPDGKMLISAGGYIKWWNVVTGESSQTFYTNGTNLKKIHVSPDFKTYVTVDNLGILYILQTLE
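Material: reconstituted apoptosome with Apaf-1, cytochrome c, caspase-9, procaspase-3, dATP / Buffer or medium: pH 7.5 Hepes buffer with CHAPS, BSA, DTT / Also added: cytochrome c with DEVD-Rh110 / Schedule: compound with Apaf-1, dATP, procaspase-3 30 min, then 50 min reaction, room temperature / Technique: rhodamine 110 fluorescence at Ex 480/Em 540 nm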
MEKK2mut PB1 HTS – signal of MEK5 binding to mutant human MEKK2 PB1 domain | bead flow cytometry, Alexa488-MEK5 binding to MEKK2 mutant | percent response, % at 10 µM | actives 0.35% (n = 290,000); in the data active = percent response above about 24%, passing the limit was not always enough
MEKK2 WT-MEK5 – raises or lowers MEK5 binding to wildtype human MEKK2 PB1 domain; Q9Y2U5; bead flow cytometry, Alexa488-MEK5 binding to MEKK2 WT; actives lie on both sides; binding response (% of control), % at 10 µM; actives 1.1% (n = 290,000); AID 1531; in the data active = binding response below about 67% or above about 130%; inconclusive = no clear call, values can overlap the other calls; inactive = in between
UBC13 polyUb – blocks human UBC13 polyubiquitin chain formation; P61088; actives 0.47% (n = 330,000); AID 485273; inhibition, % at 20 µM; TR-FRET; in the data active = inhibition above about 45%, passing the limit was not always enough; inconclusive = no clear call, values can overlap the other calls
DSG3 Ab inh – inhibitors of pemphigus antibody binding to human desmoglein-3 | P32926 | DSG3-coupled beads, scFv-anti-DSG3-GFP binding, flow cytometry; hits give low values | binding (percent of control), % at 10 µM | actives 0.48% (n = 310,000);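 active = binding more than 3 SD below its plate's average and above zero; inconclusive = below that plate limit but binding exactly zero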;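 note: hits lower antibody fragment binding to DSG3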
MEKK3 PB1 HTS – modulators (inhibitors or enhancers) of MEK5 binding to human MEKK3 PB1 domain; Q99759; bead-based flow cytometry, Alexa488-MEK5 binding to MEKK3; actives lie on both sides; 0 = blocked by unlabeled MEK5, 100 = vehicle; binding response (% of control), % at 10 µM; actives 1.4% (n = 290,000); AID 1529;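 active = binding response more than 3 SD above or below the average of its plate-row segment, actives on both sides; inconclusive = wells at one plate position flagged as instrument error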;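 note: Alexa488 bead fluorescence after subtracting the streptavidin-only scavenger bead signal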
Numbers without * were called inactive; ? = inconclusive; nt = not tested or not shown; [ ] = remark or other dose. Hits are enriched below; roughly 3.2% of the tested compounds scored in any of these assays.

SMILES | Apaf1 inhib | MEKK2mut PB1 HTS | MEKK2 WT-MEK5 | UBC13 polyUb | DSG3 Ab inh | MEKK3 PB1 HTS
Cc1c(F)cccc1NS(=O)(=O)c1ccc(N2CCCC2=O)cc1 | nt | nt | nt | nt | 97.3 | nt
COc1ccc(CN2CCCC(C(=O)Nc3cccc(-n4cnnn4)c3)C2)c(C)c1C (stereo not drawn) | -1.4 | 2.0 | 112.0 | 1.0 | 104.4 | 102.0
COCCCn1c(O)c(/C=C2\N=C(C#N)C(=Nc3ccc(C)cc3)O2)sc1=S | 4.1 | -23.0 | 33.0*[inhibitor] | -2.0 | 100.4 | 83.0
CC1CC(C)CN(CCCNC(=O)C2CCN(c3nnc(-n4cccc4)s3)CC2)C1 (stereo not drawn) | 9.1 | 20.0 | 155.0* | 14.7 | 99.8 | 100.0
Cc1ccc(NC(=O)NNC(=O)C2CCN(Cc3ccc(F)cc3Cl)CC2)cc1 | 7.9 | -10.0 | 94.0 | 2.5 | 50.1* | 99.0
O=C(CC1S/C(=N\S(=O)(=O)c2ccc(F)cc2)N(c2ccccc2)C1=O)Nc1ccccc1 (stereo not drawn) | 7.3 | 1.0 | 101.0 | -3.0 | 79.3* | 102.0
COc1ccccc1Nc1ccc(N)cc1 | 21.8 | -1.0 | 99.0 | 2.9 | 38.9* | 88.0
C/C(=C\C(=O)OCC(=O)NCc1ccccc1)C(=O)OCC(=O)NCc1ccccc1 | 4.2 | -2.0 | 96.0 | -3.8 | 76.2* | 120.0
Cc1ccc(NCCC(=O)c2ccccc2)cc1Cl | -13.0 | 2.0 | 105.0 | -4.6 | 89.1* | 97.0
Cc1occc1C(=O)N=Nc1c(O)n(C)c2ccccc12 | 2.1 | -2.0 | 94.0 | -3.8 | 83.7* | 92.0
Oc1oc(-c2cccc3ccccc23)nc1C=NCc1ccccc1 | nt | -2.0 | 96.0 | nt | nt | 97.0
CCn1c(C(C#N)/C(=N\S(=O)(=O)c2cccs2)c2ccccc2)nc2ccccc21 (stereo not drawn) | -3.8 | -14.0 | 76.0 | -2.0 | 73.9* | 80.0
CCOC(=O)N1CCN(S(=O)(=O)c2ccc(C(=O)N(CCCN(C)C)c3nc4cc(OC)ccc4s3)cc2)CC1 | 15.9 | nt | nt | 2.0 | 113.8 | nt
COc1ccc(C#Cc2cnc3c(c2)C(=O)N([C@@H](C)CO)C[C@@H](C)[C@@H](CN(C)CC2CCOCC2)O3)cc1 | nt | nt | nt | nt | 102.8 | nt
CCN(CC(=O)Nc1ccccc1C(F)(F)F)C(=O)CCS(=O)(=O)c1ccc(C)cc1 | 7.2 | nt | nt | 1.3 | 96.8 | nt
COc1ccc(C(=O)Nc2ccc3[nH]ccc3c2)cc1OC | -23.2 | nt | nt | 6.1 | 84.7* | nt
O=C(Cc1cccc2ccccc12)N/N=C/c1ccc2cccc(O)c2n1 | 8.6 | 1.0 | 97.0 | -18.6 | 58.7* | 111.0
CC1=[N+](C)c2c(ccc3cccnc23)C1(C)C | nt | -15.0 | -9.0* | nt | 79.2* | 91.0
CCCCCOP(=O)(c1ccccc1)c1ccccc1 | 7.3 | 13.0 | 108.0 | -14.4 | 103.9 | 104.0
CCOc1ccc(NC(=O)c2cc(S(=O)(=O)N3CCCCC3)c[nH]2)cc1 | 16.4 | -7.0 | 83.0 | -5.8 | 80.3* | 93.0
Cc1cccc(N2CN(S(=O)(=O)c3cccc([N+](=O)[O-])c3)c3nc4ccccc4nc32)c1 | -5.3 | nt | nt | -14.7 | 125.3 | nt
O=C(COC(=O)CCc1c[nH]c2ccccc12)NC(c1ccccc1)c1ccccc1 | 2.8 | 0.0 | 103.0 | 2.9 | 99.3 | 136.0*
COc1ccc(CC(=O)Nc2ccc(N3CCCC3)c(C)c2)cc1 | 15.2 | -4.0 | 33.0*[inhibitor] | -1.8 | nt | 98.0
COc1ccc(CCN(C)C(=O)CCc2nnc(-c3ccccc3)o2)cc1OC | 7.2 | -12.0 | 7.0* | -1.2 | 99.2 | 94.0
O=C1OC(c2ccccc2)(c2cc(Br)ccc2O)c2ccccc21 (stereo not drawn) | nt | nt | nt | nt | 99.0 | nt
SMILES | Apaf1 inhib | MEKK2mut PB1 HTS | MEKK2 WT-MEK5 | UBC13 polyUb | DSG3 Ab inh | MEKK3 PB1 HTS
COc1ccccc1C(=O)Nc1ccnn1C1CCN(Cc2cn(C)c3ccccc23)CC1 | 0.1 | 11.0 | 116.0 | 4.1 | 118.8 | 102.0
O=C(NC(=S)Nc1ccc(N2CCOCC2)cc1)c1cccc(Cl)c1Cl | 4.9 | -4.0 | 101.0 | -0.6 | 97.9 | 103.0
c1coc(C2=Nc3cccc4cccc(c34)N2)c1 | 13.7 | -1.0 | 96.0 | -75.4 | 78.3* | 94.0
CCc1c(-c2ccccc2)nc2nc(C)c(C)nn12 | 6.5 | 4.0 | 110.0 | 14.6 | 33.3* | 111.0
CCC1CCCCN1S(=O)(=O)c1ccc(NC(=O)C2CC(=O)N(C(C)(C)C)C2)cc1 (stereo not drawn) | nt | nt | nt | nt | 100.8 | nt
O=C(Oc1ccc(OC(=O)N2CCCCC2)cc1)c1ccccc1 | -3.0 | 2.0 | 101.0 | -2.1 | 67.5* | 100.0
CCOc1ccc(N2CSC(=S)N(c3ccc(OCC)cc3)C2)cc1 | 5.4 | -2.0 | 98.0 | -4.3 | 76.4* | 102.0
Cc1csc(C(=O)O)c1NC(=O)c1cccc([N+](=O)[O-])c1 | 1.0 | 0.0 | 99.0 | 4.1 | 43.5* | 101.0
N#CCCN(C(=O)COC(=O)CCN=C1NS(=O)(=O)c2ccccc21)c1ccc(F)cc1 | -5.7 | nt | nt | -0.1 | 104.8 | nt
C/C=C(/C)C(=O)O[C@@H]1[C@H](OC(C)=O)c2c(ccc3ccc(=O)oc23)OC1(C)C | 4.5 | 5.0 | 97.0 | 8.3 | 103.2 | 108.0
Cc1ccccc1C(=O)Nc1ccc(C(=O)N/N=C/c2ccc(O)cc2)cc1 | -0.2 | -22.0 | 59.0*[inhibitor] | -7.3 | ? | 92.0
O=C(Cc1cc(=O)[nH][nH]1)N/N=C/c1ccccc1Cl | 77.2* | 3.0 | 104.0 | -1.5 | nt | 105.0
NS(=O)(=O)c1ccc(CCNC(=O)c2ccc3ccccc3n2)cc1 | 5.9 | 5.0 | -3.0* | -6.8 | 98.3 | 99.0
O=C(CSc1ccsc1[N+](=O)[O-])Nc1cc(F)ccc1F | nt | -3.0 | 92.0 | nt | 54.3* | 103.0
COc1cccc(CC2(CO)CCCN(C/C=C/c3ccccc3OC)C2)c1 (stereo not drawn) | 2.2 | 3.0 | 115.0 | 12.8 | 92.2 | 103.0
NCCNc1ccc([N+](=O)[O-])c(Sc2nc3ccccc3[nH]2)c1 | 0.3 | 6.0 | 115.0 | -1.3 | 93.4 | 116.0
COc1ccccc1C(=O)NC(=O)Nc1c(C)cc(C)cc1C | 14.8 | -1.0 | 99.0 | 0.8 | 109.3 | 100.0
C[C@H](CO)N1C[C@H](C)[C@@H](CN(C)S(=O)(=O)c2cn(C)cn2)Oc2ncc(Br)cc2C1=O | nt | nt | nt | nt | 95.2 | nt
COCCCn1c(=O)c2ccccc2n(Cc2ccccc2)c1=O | 15.3 | 1.0 | 99.0 | 7.7 | 100.4* | 99.0
Cc1cc2nc3c(=O)[nH]c(=O)[nH]c3nc2c([N+](=O)[O-])c1N | nt | -26.0 | 70.0 | nt | 34.8* | 75.0
CC(=O)N1C(=O)/C(=C2\SC(=S)N(c3c(C)n(C)n(-c4ccccc4)c3=O)C2=O)c2ccccc21 | nt | 2.0 | 89.0 | nt | 66.8* | 97.0

Screens as filed in PubChem BioAssay.
